Reference: ChEMBL document CHEMBL1833814 (Bioorg Med Chem Lett, 2011)

Target: Fatty acid synthase (Homo sapiens, UniProt P49327)
Assay: Inhibition of human FAS assessed as synthesis of long chain fatty acids from malonyl CoA after 60 mins by fluorescence assay
Method in brief: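 FAS enzyme prepared from HeLa cells, in enzyme buffer (20 mM K phosphate, 1 mM EDTA, 1 mM DTT, 5% glycerol, pH 7.4). It was preincubated 60 min at 37 °C with compound (0.1% DMSO), 326 µM NADPH and 60 µM acetyl CoA in 100 mM K phosphate, 1 mM EDTA, 1 mM DTT, pH 7.0. The reaction was started with 200 µM malonyl CoA. NADPH consumption was read at 340 nm over 10 min, and the slope (Vmax) was taken.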

Sequence of Fatty acid synthase (P49327 whole entry): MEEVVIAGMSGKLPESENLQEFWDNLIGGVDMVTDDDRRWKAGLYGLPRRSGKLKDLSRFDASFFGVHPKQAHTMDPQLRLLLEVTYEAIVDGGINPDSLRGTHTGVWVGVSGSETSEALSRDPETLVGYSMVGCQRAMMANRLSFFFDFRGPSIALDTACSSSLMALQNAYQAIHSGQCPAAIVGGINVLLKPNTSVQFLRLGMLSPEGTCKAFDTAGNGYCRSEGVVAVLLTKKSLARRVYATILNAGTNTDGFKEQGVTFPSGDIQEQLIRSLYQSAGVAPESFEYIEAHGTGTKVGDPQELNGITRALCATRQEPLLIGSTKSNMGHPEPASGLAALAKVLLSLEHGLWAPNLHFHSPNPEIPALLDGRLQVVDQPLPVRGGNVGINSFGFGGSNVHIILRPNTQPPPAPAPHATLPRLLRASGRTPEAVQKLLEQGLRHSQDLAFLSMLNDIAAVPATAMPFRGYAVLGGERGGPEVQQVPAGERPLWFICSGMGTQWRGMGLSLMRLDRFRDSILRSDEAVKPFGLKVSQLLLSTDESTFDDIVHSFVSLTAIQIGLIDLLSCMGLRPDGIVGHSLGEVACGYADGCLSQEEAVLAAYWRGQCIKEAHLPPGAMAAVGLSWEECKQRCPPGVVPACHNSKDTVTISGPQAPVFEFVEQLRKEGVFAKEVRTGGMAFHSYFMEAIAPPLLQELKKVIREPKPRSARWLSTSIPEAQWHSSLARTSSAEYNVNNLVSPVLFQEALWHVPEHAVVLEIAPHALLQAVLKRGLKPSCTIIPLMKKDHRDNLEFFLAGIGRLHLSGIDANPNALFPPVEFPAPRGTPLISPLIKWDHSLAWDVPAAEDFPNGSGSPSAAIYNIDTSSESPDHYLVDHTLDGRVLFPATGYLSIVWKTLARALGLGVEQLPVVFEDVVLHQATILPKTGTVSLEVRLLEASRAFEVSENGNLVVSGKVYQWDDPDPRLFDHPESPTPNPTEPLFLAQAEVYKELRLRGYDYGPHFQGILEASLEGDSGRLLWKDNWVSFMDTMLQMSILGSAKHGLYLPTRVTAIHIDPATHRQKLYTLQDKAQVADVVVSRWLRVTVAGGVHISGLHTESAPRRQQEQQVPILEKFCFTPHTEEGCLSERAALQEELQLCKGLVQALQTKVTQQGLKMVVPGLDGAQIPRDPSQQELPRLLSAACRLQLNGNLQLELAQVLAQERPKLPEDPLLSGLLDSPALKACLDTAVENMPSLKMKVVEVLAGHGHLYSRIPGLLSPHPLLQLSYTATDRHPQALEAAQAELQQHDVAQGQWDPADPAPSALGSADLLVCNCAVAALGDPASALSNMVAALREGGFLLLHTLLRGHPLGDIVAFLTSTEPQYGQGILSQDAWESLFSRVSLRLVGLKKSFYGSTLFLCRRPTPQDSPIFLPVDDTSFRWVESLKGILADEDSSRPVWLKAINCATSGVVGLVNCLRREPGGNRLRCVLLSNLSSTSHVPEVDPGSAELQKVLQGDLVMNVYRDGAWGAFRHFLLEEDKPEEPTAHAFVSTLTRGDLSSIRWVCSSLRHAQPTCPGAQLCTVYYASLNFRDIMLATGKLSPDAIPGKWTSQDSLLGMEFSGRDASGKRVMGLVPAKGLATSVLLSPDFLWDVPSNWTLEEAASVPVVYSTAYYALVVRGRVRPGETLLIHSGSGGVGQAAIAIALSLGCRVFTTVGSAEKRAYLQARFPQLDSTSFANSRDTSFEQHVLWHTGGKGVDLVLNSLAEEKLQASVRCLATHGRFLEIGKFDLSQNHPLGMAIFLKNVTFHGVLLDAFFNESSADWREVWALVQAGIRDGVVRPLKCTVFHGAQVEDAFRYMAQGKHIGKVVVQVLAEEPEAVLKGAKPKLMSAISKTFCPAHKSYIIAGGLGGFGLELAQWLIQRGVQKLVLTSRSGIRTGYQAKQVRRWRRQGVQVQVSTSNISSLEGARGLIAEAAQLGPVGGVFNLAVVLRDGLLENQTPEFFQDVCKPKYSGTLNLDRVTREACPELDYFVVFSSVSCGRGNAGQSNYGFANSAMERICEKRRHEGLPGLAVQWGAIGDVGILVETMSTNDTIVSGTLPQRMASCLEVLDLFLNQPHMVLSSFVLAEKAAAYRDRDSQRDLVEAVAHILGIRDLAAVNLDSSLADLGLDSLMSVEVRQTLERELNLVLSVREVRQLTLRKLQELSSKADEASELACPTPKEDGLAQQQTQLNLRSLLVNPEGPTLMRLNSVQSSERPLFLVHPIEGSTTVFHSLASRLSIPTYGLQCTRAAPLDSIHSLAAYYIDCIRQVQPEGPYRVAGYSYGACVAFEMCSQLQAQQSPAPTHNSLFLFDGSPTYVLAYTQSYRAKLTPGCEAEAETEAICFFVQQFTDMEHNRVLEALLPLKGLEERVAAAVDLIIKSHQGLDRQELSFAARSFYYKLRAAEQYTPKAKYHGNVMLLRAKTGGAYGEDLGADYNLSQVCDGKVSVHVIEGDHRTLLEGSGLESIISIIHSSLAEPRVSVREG

Row | SMILES | IC50 [µM]
1 | C/C=C/C/C=C/CCC(=O)[C@H]1O[C@H]1C(N)=O [CERULENIN] | 5.8
2 | CCC(=O)N[C@H]1CC[C@@H](C(=O)N(C)c2ccc(-c3cn4ccccc4n3)cc2)C1 | 0.29
3 | CC(C)C(=O)N[C@H]1CC[C@@H](C(=O)N(C)c2ccc(-c3nc4ccccc4[nH]3)cc2)C1 | 1.5
4 | COCC(=O)N[C@H]1CC[C@@H](C(=O)N(C)c2ccc(-c3nc4ccccc4o3)cc2)C1 | 0.91
5 | CN(C(=O)[C@@H]1CC[C@H](NC(=O)C(F)F)C1)c1ccc(-c2nc3ccccc3o2)cc1 | 0.27
6 | CCNC(=O)N[C@H]1CC[C@@H](C(=O)N(C)c2ccc(-c3nc4ccccc4[nH]3)cc2)C1 | 0.4
7 | CCNC(=O)N[C@H]1CC[C@@H](C(=O)N(C)c2ccc(-c3nc4ccccc4n3C)cc2)C1 | 1.4
8 | CCC(=O)N[C@H]1CC[C@@H](C(=O)N(C)c2ccc(-c3nc4ccccc4[nH]3)cc2)C1 | 0.19
9 | CCCC(=O)N[C@H]1CC[C@@H](C(=O)N(C)c2ccc(-c3nc4ccccc4o3)cc2)C1 | 0.42

Next, values leading:

Row | IC50 [µM] | SMILES
10 | 1.3 | CC(=O)N[C@H]1CC[C@@H](C(=O)N(C)c2ccc(-c3nc4ccccc4[nH]3)cc2)C1
11 | 2 | CN(C)CCCCCC(=O)N[C@H]1CC[C@@H](C(=O)N(C)c2ccc(-c3ccccc3)cc2)C1
12 | 0.48 | CC(=O)N[C@H]1CC[C@@H](C(=O)N(C)c2ccc(-c3ccccc3)cc2)C1
13 | 0.3 | CCC(=O)N[C@H]1CC[C@@H](C(=O)N(C)c2ccc(-c3ccccc3)cc2)C1
